Yeast growth inh – yeast BB579 growth reduction in restrictive medium; S. cerevisiae BB579 growth, OD615, 48 h; inhibition, % at 10 µM; 0.51% of 140,000 active;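 active means inhibition above a set limit, 3 SD over the mean compound inhibition, cut at about 44% in these data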
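test system = yeast BB579 (DeaD) | buffer or medium = restrictive CSMM-D medium | doses = single compound dose of 10 µM, 0.25% DMSO final | times = 4 h preincubation and 48 h exposure at 30 °C | technique = culture absorbance at 615 nm | benchmarks = amphotericin B 10 µg/mL, positive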
Insulin prom inh – TRM-6 insulin promoter activity inhibition; TRM-6 cells, insulin promoter-eGFP reporter, imaging; reporter expression induced with tamoxifen; inhibition, % at 2 µM; 0.9% of 130,000 active;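 active means inhibition above the mean plus 3 SD, with well images judged a real hit on visual review, cut at about 60% in these data, passing the limit was not always enough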
RAM inhibit – inhibitors of the yeast RAM network; S. cerevisiae dse1pr::URA3 reporter, 5-FOA growth OD615, 2 d; analog-sensitive cbk1-as2 kinase mutant strain; inhibition, % at 50 µM; 1.8% of 190,000 active; AID 868;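 active means inhibition above a set limit, 3 SD over mean compound inhibition, cut at about 8.4% in these data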;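 further: 0% = DMSO-only wells with no growth and 100% = 10 µM 1-NA-PP1 full growth; inhibition rescues growth on 5-FOA so higher OD means more RAM inhibition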
Efa HMGR inh – inhibitors of class II HMG-CoA reductase from Enterococcus faecalis; purified E. faecalis HMGR, NADPH absorbance 340 nm kinetic; inhibition, % at 10 µM; 0.41% of 190,000 active; AID 1066;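 active means inhibition above a set limit, the median over all tested compounds plus 3 SD, cut at about 9.5% in these data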;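 further: enzyme runs in reverse so mevalonate oxidation gives rising NADPH absorbance; 0% = complete reaction with DMSO and 100% = background rate lacking mevalonate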
Yeast life ext – extends the lifespan of yeast | S. cerevisiae growth with nicotinamide, OD615; deaD strain in restrictive glucose medium | inhibition of the nicotinamide effect, % at 10 µM | 0.68% of 130,000 active | AID 775;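 active means inhibition above a set limit, placed 3 SD over the median of all compounds, cut at about 26% in these data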;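 further: 0% = nicotinamide-treated wells and 100% = cells grown without nicotinamide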
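Test system: DeaD-strain S. cerevisiae / Buffer or medium: restrictive glucose medium / Also added: nicotinamide 1.5 mM / Doses: one concentration, 10 µM, DMSO 0.25% / Schedule: 48 h at 30 °C / Signal: OD615 measurement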
An asterisk follows results filed as active; ? = inconclusive; . = no result given; + = active, no number. This is a sample that favours compounds with a hit; in the whole collection about 3.7% have one here.

SMILES	Yeast growth inh	Insulin prom inh	RAM inhibit	Efa HMGR inh	Yeast life ext
CCOC(=O)C1CN(S(=O)(=O)c2ccc(OC)cc2)c2cc(S(=O)(=O)CC)ccc2O1 (stereo not given)	-28.9	-17.9	2.8	3.1	-13.2
Cc1cc(N/N=C/c2ccc([N+](=O)[O-])o2)nc2ccccc12	.	.	0.3	-1.7	.
COc1ccc(C(=O)Cn2c(NCCO)nc3ccccc32)cc1OC	-11.9	86.7*	0.8	-4.4	.
CSC1=NSC2=NC(=O)/C(=C\c3coc4ccccc4c3=O)C(=N)N12	69.6*	.	1.0	1.2	20.6
Cc1nn2c3ccccc3nc2c2ccccc12	78.7*	62.1	0.7	-0.2	-12.1
COc1ccccc1OCCCc1c(C)n[nH]c1C	99.6*	0.0	-0.9	-6.2	-30.1
O=C1C2N=NN(CC(=O)N3N=C(c4ccccc4)CC3c3ccc([N+](=O)[O-])cc3)C2C(=O)N1c1ccccc1 (stereo not given)	.	.	4.0	1.9	.
O=S(=O)(Nc1ccc(O)c(Sc2nc3ccccc3s2)c1)c1ccc(F)cc1	-54.5	-2.6	8.9*	0.0	8.6
O=S(=O)(/C=C/c1ccccc1)NC1CCCCCC1	.	38.9	-1.5	0.0	.
O=C(Nc1cccc(C(F)(F)F)c1)N1CCC(c2nc(-c3ccc(F)cc3)no2)CC1	-40.3	.	10.0*	-2.9	-11.3
CCC(C)NC(=O)C1CCN(S(=O)(=O)c2cccc3cccnc23)CC1 (stereo not given)	49.2*	.	0.8	0.9	-7.0
COC1=CCC2([N+](=O)[O-])CN(CCO)CC1([N+](=O)[O-])C2 (stereo not given)	-45.1	-23.3	0.3	-7.2	11.3
COc1ccc(CNC(=O)CSc2nnc(-c3ccc(NC(C)=O)cc3)n2C)cc1	47.7*	-268.8	1.1	-1.4	-27.1
O=C(NCCc1ccccc1)NC1CCCCC1	18.7	80.0*	-0.7	-10.1	-11.1
CN(C(=O)CCN1C(=O)C(C)(C)Nc2ccccc21)c1ccccc1	-37.5	-305.7	0.3	35.7*	4.5
C=CCNC(=O)c1ccc(Cn2cc(C(F)(F)F)ccc2=O)cc1	.	.	1.9	-1.8	.
CCc1ccc2[nH]c3nc(C)cc(C)c3c(=O)c2c1	-7.1	81.5*	3.2	2.0	-2.0
CCN(CCNCC(O)COCc1ccc(Cl)cc1)c1cccc(C)c1 (stereo not given)	.	.	-0.8	30.9*	.
CCC(=O)n1nc(-c2ccccc2)nc1NCc1ccccc1	-30.6	86.0*	1.8	-1.1	-6.1
CCN1C(=O)N(CC)C2C1N(CO)C(=O)N2CO (stereo not given)	.	8.3	3.4	3.2	.
CN(C)S(=O)(=O)Nc1ccccc1F	.	.	1.9	-2.2	.
CCS(=O)(=O)n1nc(-c2ccc(Cl)cc2)nc1SCc1ccccc1	74.7*	-43.8	-1.6	5.9	.
OC(Cn1cncn1)(c1ccccc1)c1ccccc1	91.5*	42.9	0.9	2.0	-17.5
Cc1ccc(NC(=O)COC(=O)C2CC(=O)N(Cc3ccccc3)C2)cc1S(=O)(=O)N(C)C (stereo not given)	.	.	0.8	-1.1	.
O=C(CSc1nnc(-c2ccccn2)o1)Nc1ccccc1	.	.	-0.2	-5.3	.
SMILES	Yeast growth inh	Insulin prom inh	RAM inhibit	Efa HMGR inh	Yeast life ext
CNc1nc(SC(C)C(=O)Nc2ccc(Cl)c(Cl)c2)nc(N2CCOCC2)n1 (stereo not given)	.	21.4	4.6	-0.3	.
Cc1ccccc1OC(=O)n1c(=S)oc2cc(Cl)ccc21	-33.7	27.0	-0.9	0.8	80.4*
COc1ccc(C(=O)OCCOc2ccccc2C(C)=O)c(O)c1	.	22.2	11.3*	1.2	.
CCCC(c1nnnn1C(C)(C)C)N1CCN(C(=O)c2ccco2)CC1 (stereo not given)	.	.	0.1	-7.0	.
Cc1ccc(Cn2ncc3c(N4CCN(c5ccccc5C)CC4)ncnc32)cc1	-35.6	19.4	10.2*	-4.3	-5.0
Clc1ccc(CCNc2nc3ccccc3s2)cc1	67.7*	-16.2	2.1	1.9	-26.9
Cc1ccc(OC/C(O)=C(\C#N)c2nc3ccccc3s2)cc1	-29.0	0.0	3.8	-4.8	27.8*
Cc1cnc(C(=O)OCC(=O)NC(C)CCc2ccccc2)cn1 (stereo not given)	.	18.2	-0.8	-3.6	.
COC(=O)c1ccc(C(=O)OC)c(NC(=O)C(C)C)c1	.	.	-0.8	-4.3	.
O=c1c2ccccc2c(/C=N/c2ncn[nH]2)c(O)n1Cc1ccccc1	-49.8	71.4*	3.6	-2.6	-9.5
CCOC(=O)c1c(C)cc(C)n2c1nc1ccccc12	-46.5	75.0*	2.0	5.0	-16.4
Cc1cc(C)n(-c2cc(C(=O)O)cc(C(=O)O)c2)n1	.	.	0.7	-5.4	.
N#Cc1ccccc1Cn1c(=O)n(C2CCCC2)c(=O)c2ccccc21	-35.8	-16.1	-0.1	-2.0	0.2
CCCCCC/C(=N/O)c1ccccn1	99.8*	.	-1.6	-1.6	-19.2
CC(C)c1ccccc1NC(=O)COC(=O)C1(C)CC1(Cl)Cl (stereo not given)	.	14.3	1.1	0.8	.
O=C(Nc1cccc(F)c1)c1ccc(-c2ccccc2Cl)o1	-20.6	?	10.0*	2.1	-6.8
COCCNC(=S)N/N=C(\C)c1cccc(OC)c1	.	.	2.3	-2.3	.
COCCNC(=O)/C=C/c1c(Cl)cccc1Cl	-9.5	71.4*	0.9	0.1	-7.1
Cc1ccc(S(=O)(=O)N(CC(=O)NC2CCCCCC2)c2ccccc2F)cc1	-31.2	-26.7	4.8	-4.0	-7.8
O=C1c2ccccc2C(=O)N1CCN1CCCCC1	2.4	-19.4	0.5	18.9*	-9.0
COc1ccc(C2=NN(C(=O)/C=C/c3ccccc3)C(c3ccccc3)C2)c(OC(C)=O)c1 (stereo not given)	-47.0	.	7.5	1.9	5.6
C=CCn1c(SCC(=O)c2ccccc2)nnc1-c1cc2ccccc2o1	-28.0	.	4.4	-3.5	-7.2
CC(=O)NNC(=S)NC(=O)c1ccc(C)cc1	.	28.6	-1.4	-1.9	.
O=c1[nH]c2cc3ccccc3cc2nc1C(F)(F)F	.	.	0.9	-2.3	.
O=c1c2ccccc2n(Cc2cccc(F)c2)c(=O)n1C1CCCC1	-44.7	.	9.3*	3.3	7.1
SMILES	Yeast growth inh	Insulin prom inh	RAM inhibit	Efa HMGR inh	Yeast life ext
Cc1cc(N)n2ncc(-c3ccccc3)c2n1	-41.8	87.0*	3.3	2.3	-11.0
CCCCNC(=O)CCc1nc2cccnc2n1Cc1ccc(OC)cc1	-39.7	83.3*	1.5	-1.2	-3.1
CCOC(=O)c1nnc(-c2ccccc2)nc1NCc1ccc(Cl)cc1	-27.5	-13.3	10.2*	-6.1	13.0
O=C(CNC(=O)c1ccccc1F)NCCOc1ccccc1Cl	-20.5	-29.0	1.1	0.8	-0.9
Cc1cc(NS(=O)(=O)c2ccc(CC(C)C)cc2)no1	-39.3	-33.3	0.4	0.0	50.3*
Cc1ccc(Nc2c(-c3ccc(N4CCOCC4)cc3)nc3ncccn23)c(C)c1	-0.5	75.6*	0.0	-4.2	3.7
CCNC(=O)COC(=O)COc1ccc(Cl)cc1C	-74.0	0.0	0.7	1.3	-11.6

Screening data: PubChem BioAssay, several laboratories
